T1: S-methyl-5'-thioadenosine phosphorylase (Mus musculus) (UniProt Q9CQ65)
T1 sequence (whole entry): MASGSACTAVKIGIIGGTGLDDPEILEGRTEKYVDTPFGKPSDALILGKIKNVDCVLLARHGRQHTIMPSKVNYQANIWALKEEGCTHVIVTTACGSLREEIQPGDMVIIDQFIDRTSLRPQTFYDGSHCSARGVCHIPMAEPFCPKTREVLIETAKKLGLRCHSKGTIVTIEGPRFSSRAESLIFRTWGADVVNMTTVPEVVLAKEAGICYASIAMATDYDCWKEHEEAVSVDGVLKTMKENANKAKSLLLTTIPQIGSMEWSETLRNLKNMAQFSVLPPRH

T2: S-methyl-5'-thioadenosine phosphorylase (Mus musculus, UniProt Q9CQ65)
T2 sequence (Q9CQ65 whole entry): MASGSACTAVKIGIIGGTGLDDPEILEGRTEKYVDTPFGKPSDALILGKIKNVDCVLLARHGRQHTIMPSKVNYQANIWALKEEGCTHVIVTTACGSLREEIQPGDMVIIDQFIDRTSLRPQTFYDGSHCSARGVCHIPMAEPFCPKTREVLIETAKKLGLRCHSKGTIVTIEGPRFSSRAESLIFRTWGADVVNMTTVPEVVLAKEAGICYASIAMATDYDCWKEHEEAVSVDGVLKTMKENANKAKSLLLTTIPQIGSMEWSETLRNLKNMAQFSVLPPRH


Tests used:
L5178Y [1] = test: The concentration required to inhibit cell growth by 50% was measured on L5178Y Leukemic cell line of mouse(48h after exposure); assay type: functional, cell-based
Outline: (§1)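 Suspension cultures in RPMI 1640 with 10% Nu Serum, seeded at 0.3×10^5 cells/mL. Compounds were dissolved fresh in DMSO, diluted in serum-free medium, and tested at 0.1-1000 µM for 48 h (about 4 doublings). Cells were counted by Coulter counter and the 50% growth-inhibitory concentration determined.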

[2] = biological target: T1, S-methyl-5'-thioadenosine phosphorylase (Mus musculus); test: The ability to act as substrates for MTA phosphorylase activity was determined by using a mouse liver enzyme preparation; assay type: functional, tissue-based; design: concentration or dose not given beside the values
Outline: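 Mouse liver MTA phosphorylase preparation, spectrophotometric assay. The analogue was used as substrate and the absorbance change at λ 305 was read after a 10-min incubation. Activity is expressed relative to MTA as control substrate. Duplicate samples, agreeing within 15%.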

MOLT-4 = test: The concentration required to inhibit cell growth by 50% was measured on human MOLT-4 cells (96h after exposure); assay type: functional, cell-based; conditions: MOLT-4, 96 h
Outline: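 MOLT-4 suspension culture in RPMI 1640 with 10% Nu Serum, seeded at 0.3×10^5 cells/mL. Compounds were freshly dissolved in DMSO, diluted in serum-free medium, and tested at 0.1-1000 µM for 96 h (about 4 doublings). Cells were counted electronically (Coulter) and the 50% growth-inhibitory concentration determined.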

[3] = biological target: Adenosylhomocysteinase (Bos taurus) (UniProt Q3MHL4); test: Percentage enzyme activity remaining was measured by the inhibition S-adenosyl-L-homocysteine hydrolase from bovine liver at 0.01 uM
Sequence of Adenosylhomocysteinase (Bos taurus) (Q3MHL4 whole entry, looked up): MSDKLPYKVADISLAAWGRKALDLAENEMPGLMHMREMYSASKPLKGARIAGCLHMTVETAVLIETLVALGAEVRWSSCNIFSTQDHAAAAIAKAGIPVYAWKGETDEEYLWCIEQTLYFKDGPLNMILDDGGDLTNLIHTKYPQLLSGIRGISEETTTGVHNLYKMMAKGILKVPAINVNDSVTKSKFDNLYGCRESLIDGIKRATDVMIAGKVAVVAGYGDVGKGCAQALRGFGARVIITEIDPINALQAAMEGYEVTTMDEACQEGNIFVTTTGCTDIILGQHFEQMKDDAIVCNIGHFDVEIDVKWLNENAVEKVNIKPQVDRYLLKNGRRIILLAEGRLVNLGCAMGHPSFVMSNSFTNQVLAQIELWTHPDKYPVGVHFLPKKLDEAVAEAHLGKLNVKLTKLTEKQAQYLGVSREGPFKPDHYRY

L1210 [4] = test: Effect of compound on spermidine(SPD) polyamine pool in L1210 murine leukemia cells expressed in terms of nmol/10e6 cells; assay type: functional, Mus musculus
CCRF-CEM = test: The concentration required to inhibit cell growth by 50% was measured on human CCRF-CEM cells (96h after exposure); assay type: functional, cell-based
Outline: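 CCRF-CEM cells grown in 10% horse serum, seeded at 0.3×10^5 cells/mL. Compounds were freshly dissolved in DMSO, diluted in serum-free medium, and tested at 0.1-1000 µM for 96 h (about 4 doublings). Cells were counted by Coulter counter and the concentration giving 50% growth inhibition determined.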

L1210 [5] = test: The concentration required to inhibit cell growth by 50% was measured on L1210 Leukemic cell line of mouse(48h after exposure); assay type: functional, cell-based; conditions: L1210, 48 h; outline: as §1
L5178Y [6] = test: Effect of compound on spermidine(SPD) polyamine pool in L5178Y murine leukemia cells expressed in terms of nmol/10e6 cells; assay type: functional, Mus musculus
L5178Y [7] = test: Effect of compound on putrescine(PUT) polyamine pool in L5178Y murine leukemia cells expressed in terms of nmol/10e6 cells; assay type: functional, Mus musculus
L1210 [8] = test: Effect of compound on putrescine(PUT) polyamine pool in L1210 murine leukemia cells expressed in terms of nmol/10e6 cells; assay type: functional, Mus musculus
L1210 [9] = test: Effect of compound on spermine(SPM) polyamine pool in L1210 murine leukemia cells expressed in terms of nmol/10e6 cells; assay type: functional, Mus musculus
L5178Y [10] = test: Effect of compound on spermine(SPM) polyamine pool in L5178Y murine leukemia cells expressed in terms of nmol/10e6 cells; assay type: functional, Mus musculus
L5178Y [11] = test: Effect of compound on putrescine(PUT) polyamine pool in L5178Y murine leukemia cells expressed as nmol/10e6 cells; assay type: functional, Mus musculus
[12] = biological target: T2, S-methyl-5'-thioadenosine phosphorylase; test: The inhibitory constant(Ki) for MTA phosphorylase activity was determined by using a mouse liver enzyme preparation
Outline: (§2)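 Mouse liver MTA phosphorylase preparation. Conversion of [methyl-³H]MTA to [methyl-³H]MTRP was measured in the presence of analogue. Ki was derived from Lineweaver-Burk plots. Duplicate samples, agreeing within 15%.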

[13] = compound: CSC[C@H]1O[C@@H](n2cnc3c(N)ncnc32)[C@H](O)[C@@H]1O; test: The inhibitory constant for MTA phosphorylase activity was determined by using a mouse liver enzyme preparation; assay type: functional, tissue-based; outline: as §2

Row | Molecule | Control [2] | IC50 (MOLT-4) | Activity [3] | IC50 (CCRF-CEM) | IC50 (L1210 [5]) | Ki [12] | IC50 (L5178Y [1]) | Activity (L1210 [4]) | Activity (L5178Y [6]) | Activity (L5178Y [7]) | Activity (L1210 [8]) | Activity (L1210 [9]) | Activity (L5178Y [10]) | Activity (L5178Y [11]) | Km [13]
1 | CSC[C@H]1O[C@@H](n2cnc3c(N)ncnc32)[C@H](O)[C@@H]1O [METHYLTHIOADENOSINE] | 100% | 11 µM | 101% | 150 µM | 850 µM |  | 200 µM | 1.22 | 2.79 |  | 1.93 | 0.19 | 0.43 | 1.85 | 
2 | Nc1ncnc2c1ncn2C1O[C@H](CSCCBr)[C@@H](O)[C@H]1O (some centres not stated) | 38% |  |  |  |  |  |  |  |  |  |  |  |  |  | 
3 | Nc1ncnc2c1ncn2C1O[C@H](CSCCCF)[C@@H](O)[C@H]1O (some centres not stated) | 66% | 25 µM | 97% | 160 µM | 600 µM | 4 µM | 600 µM | 0.99 | 1.79 | 0.36 nmol/10e6 cells | 0.34 | 0.44 | 1.07 |  | 
4 | CCSC[C@H]1OC(n2cnc3c(N)ncnc32)[C@H](O)[C@@H]1O (some centres not stated) | 95% | 20 µM | 99% | 200 µM | 800 µM | 1.9 µM | 250 µM | 1.01 | 1.75 | 0.69 nmol/10e6 cells | 0.77 | 0.54 | 1.29 |  | 
5 | Nc1ncnc2c1ncn2C1O[C@H](CSCCCl)[C@@H](O)[C@H]1O (some centres not stated) | 35% |  |  |  |  |  |  |  |  |  |  |  |  |  | 
6 | S-methyl-5'-thioadenosine phosphorylase (Mus musculus), Q9CQ65 (protein) MASGSACTAVKIGIIGGTGLDDPEILEGRTEKYVDTPFGKPSDALILGKIKNVDCVLLARHGRQHTIMPSKVNYQANIWALKEEGCTHVIVTTACGSLREEIQPGDMVIIDQFIDRTSLRPQTFYDGSHCSARGVCHIPMAEPFCPKTREVLIETAKKLGLRCHSKGTIVTIEGPRFSSRAESLIFRTWGADVVNMTTVPEVVLAKEAGICYASIAMATDYDCWKEHEEAVSVDGVLKTMKENANKAKSLLLTTIPQIGSMEWSETLRNLKNMAQFSVLPPRH |  |  |  |  |  |  |  |  |  |  |  |  |  |  | 1.3 µM

Now from value to molecule, other results behind:

Row | Control [2] | IC50 (MOLT-4) | Activity [3] | IC50 (CCRF-CEM) | IC50 (L1210 [5]) | Ki [12] | Molecule | IC50 (L5178Y [1]) | Activity (L1210 [4]) | Activity (L5178Y [6]) | Activity (L5178Y [7]) | Activity (L1210 [8]) | Activity (L1210 [9]) | Activity (L5178Y [10]) | Activity (L5178Y [11]) | Km [13]
7 | 64% | 10 µM | 102% | 75 µM | 150 µM |  | Nc1ncnc2c1ncn2C1O[C@H](CSCCF)[C@@H](O)[C@H]1O (some centres not stated) | 60 µM | 1.95 | 1.55 | 0.27 nmol/10e6 cells | 0.56 | 0.86 | 1.43 |  | 
8 | 34% | 40 µM |  | 100 µM | 1000 µM |  | Nc1ncnc2c1ncn2C1O[C@H](CSCCO)[C@@H](O)[C@H]1O (some centres not stated) | 500 µM | 1.17 | 1.9 | 0.66 nmol/10e6 cells | 0.75 | 0.58 | 1.5 |  | 
9 | 102% | 45 µM | 100% | 160 µM | 1000 µM | 1.7 µM | CCCSC[C@H]1OC(n2cnc3c(N)ncnc32)[C@H](O)[C@@H]1O (some centres not stated) | 500 µM | 0.57 | 1.18 | 0.25 nmol/10e6 cells | 0.26 | 0.41 | 1 |  | 

From ChEMBL document CHEMBL1125934, “Targeting 5'-deoxy-5'-(methylthio)adenosine phosphorylase by 5'-haloalkyl analogues of 5'-deoxy-5'-(methylthio)adenosine” (J Med Chem, 1991)
